Data from the M2OR odorant receptor database.

Key:
Settings in all cases: stereoisomer not certain
[1] = molecular target: T1, UniProt Q8VGC6
T1 sequence (whole entry): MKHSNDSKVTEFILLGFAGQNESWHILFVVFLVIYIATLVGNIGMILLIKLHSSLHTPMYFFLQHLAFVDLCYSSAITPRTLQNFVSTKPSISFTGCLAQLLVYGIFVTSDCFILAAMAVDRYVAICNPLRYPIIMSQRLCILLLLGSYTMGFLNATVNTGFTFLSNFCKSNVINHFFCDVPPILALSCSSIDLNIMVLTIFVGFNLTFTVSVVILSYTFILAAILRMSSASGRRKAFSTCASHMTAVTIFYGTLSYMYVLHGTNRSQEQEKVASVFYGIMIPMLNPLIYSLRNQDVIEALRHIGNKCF
In short: (§1)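 Transient luciferase assays in mammalian cell lines were common, though methods varied by source. The values come from published papers and their supplementary material, with extra details from the original authors when needed. Responsive refers to a measured signal the original authors judged statistically different from baseline, and non-responsive (inactive) to the remainder.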

[2] = molecular target: T2, UniProt Q8VGW5
T2 sequence (whole entry): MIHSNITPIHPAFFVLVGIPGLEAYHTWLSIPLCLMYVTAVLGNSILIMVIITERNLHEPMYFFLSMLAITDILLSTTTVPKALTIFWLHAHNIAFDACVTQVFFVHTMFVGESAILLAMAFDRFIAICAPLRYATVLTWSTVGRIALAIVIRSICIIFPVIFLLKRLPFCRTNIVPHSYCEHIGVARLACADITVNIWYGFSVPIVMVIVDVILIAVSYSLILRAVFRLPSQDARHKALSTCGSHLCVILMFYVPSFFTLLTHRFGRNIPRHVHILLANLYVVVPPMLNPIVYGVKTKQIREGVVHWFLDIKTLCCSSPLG
In short: as §1

[3] = molecular target: T3, UniProt Q8VGJ3
T3 sequence (whole entry): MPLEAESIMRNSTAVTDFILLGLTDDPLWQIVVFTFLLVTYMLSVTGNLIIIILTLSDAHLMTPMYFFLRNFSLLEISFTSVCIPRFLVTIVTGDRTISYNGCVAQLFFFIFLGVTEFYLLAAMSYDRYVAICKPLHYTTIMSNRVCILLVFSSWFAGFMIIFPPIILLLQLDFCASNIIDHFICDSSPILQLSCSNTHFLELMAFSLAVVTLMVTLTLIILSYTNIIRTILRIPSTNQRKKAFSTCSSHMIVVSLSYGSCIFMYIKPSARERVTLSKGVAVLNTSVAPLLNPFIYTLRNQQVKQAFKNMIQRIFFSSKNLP
In short: as §1

[4] = molecular target: T4, UniProt Q8VGL0
T4 sequence (whole entry): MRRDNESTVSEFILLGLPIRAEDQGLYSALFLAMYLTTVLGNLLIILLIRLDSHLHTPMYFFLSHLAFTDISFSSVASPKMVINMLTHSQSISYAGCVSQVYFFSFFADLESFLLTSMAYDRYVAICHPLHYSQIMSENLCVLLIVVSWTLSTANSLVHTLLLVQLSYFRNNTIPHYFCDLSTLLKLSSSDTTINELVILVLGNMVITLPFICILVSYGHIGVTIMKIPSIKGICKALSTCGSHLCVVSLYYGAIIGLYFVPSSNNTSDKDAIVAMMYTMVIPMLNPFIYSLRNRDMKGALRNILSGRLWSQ
In short: as §1

[5] = molecular target: T5, UniProt Q8VGU3
T5 sequence (whole entry): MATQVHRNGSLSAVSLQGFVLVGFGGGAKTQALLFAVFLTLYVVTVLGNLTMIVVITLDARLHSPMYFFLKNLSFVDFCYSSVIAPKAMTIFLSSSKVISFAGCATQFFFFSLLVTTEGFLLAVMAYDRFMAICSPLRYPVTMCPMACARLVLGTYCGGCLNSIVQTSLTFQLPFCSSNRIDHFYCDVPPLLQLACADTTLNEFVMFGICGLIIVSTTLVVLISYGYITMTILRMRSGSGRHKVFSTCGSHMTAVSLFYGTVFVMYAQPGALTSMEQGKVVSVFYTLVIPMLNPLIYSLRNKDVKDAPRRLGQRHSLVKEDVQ
In short: as §1

[6] = molecular target: T6, UniProt Q8VGV7
T6 sequence (whole entry): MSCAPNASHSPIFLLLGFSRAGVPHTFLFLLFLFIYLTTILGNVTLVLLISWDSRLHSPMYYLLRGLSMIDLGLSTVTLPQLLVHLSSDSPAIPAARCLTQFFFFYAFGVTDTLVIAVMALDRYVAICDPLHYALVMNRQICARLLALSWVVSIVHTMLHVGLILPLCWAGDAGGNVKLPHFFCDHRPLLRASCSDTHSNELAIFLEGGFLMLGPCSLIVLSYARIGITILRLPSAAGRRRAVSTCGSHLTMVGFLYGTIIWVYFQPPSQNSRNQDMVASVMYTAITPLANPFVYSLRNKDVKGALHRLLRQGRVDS
In short: as §1

[7] = molecular target: T7, UniProt Q8VGX3
T7 sequence (whole entry): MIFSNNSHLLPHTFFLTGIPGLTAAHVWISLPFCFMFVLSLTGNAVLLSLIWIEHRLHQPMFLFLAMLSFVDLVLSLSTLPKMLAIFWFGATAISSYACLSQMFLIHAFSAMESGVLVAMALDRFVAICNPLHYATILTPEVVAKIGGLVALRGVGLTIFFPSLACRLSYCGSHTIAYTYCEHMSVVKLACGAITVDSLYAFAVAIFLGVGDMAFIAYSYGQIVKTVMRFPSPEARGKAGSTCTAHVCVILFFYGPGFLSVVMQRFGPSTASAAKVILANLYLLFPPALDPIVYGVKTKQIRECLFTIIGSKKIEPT
In short: as §1

[8] = molecular target: T8, UniProt Q8VGX5
T8 sequence (whole entry): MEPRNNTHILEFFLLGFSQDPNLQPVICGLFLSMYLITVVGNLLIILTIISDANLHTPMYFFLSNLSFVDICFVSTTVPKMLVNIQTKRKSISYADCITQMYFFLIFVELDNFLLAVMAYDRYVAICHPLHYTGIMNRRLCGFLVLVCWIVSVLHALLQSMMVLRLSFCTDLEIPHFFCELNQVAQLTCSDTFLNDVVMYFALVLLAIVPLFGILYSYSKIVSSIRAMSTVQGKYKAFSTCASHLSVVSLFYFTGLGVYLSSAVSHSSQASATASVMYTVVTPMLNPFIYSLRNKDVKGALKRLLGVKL
In short: as §1

Measured: odorant receptor agonist call

CCCCOC(=O)CCC
inactive: [1] | [2]

CCc1ccccc1O
inactive: [1] | [3] | [5] | [6] | [7] | [8]
active: [4]

O=C(O)C1CCC1
inactive: [1] | [3] | [4] | [5] | [6] | [7] | [8]

CCC=CCCC=CC=O
inactive: [1] | [3] | [4] | [5] | [6] | [7] | [8]

C1CCOC1
inactive: [1] | [3] | [4] | [5] | [6] | [7] | [8]

O=C(O)CCCCCCCCC(=O)O
inactive: [1] | [3] | [4] | [5] | [6] | [7] | [8]

C=CC(=C)CCC=C(C)CCC=C(C)C
inactive: [1] | [3] | [4] | [5] | [6] | [7] | [8]

COC(OC)c1ccccc1
inactive: [1] | [3] | [4] | [5] | [6] | [7] | [8]

CCSCC
inactive: [1] | [3] | [4] | [5] | [6] | [7] | [8]

CC1CCC(C(C)C)C(=O)C1 (centres undefined)
inactive: [1] | [3] | [4] | [5] | [6] | [7] | [8]

C1CCOCC1
inactive: [1] | [3] | [4] | [5] | [6] | [7] | [8]

OCCCCCCCCCO
inactive: [1] | [3] | [4] | [5] | [6] | [7] | [8]

CC(C)CS
inactive: [1] | [3] | [4] | [5] | [6] | [7] | [8]

CCOC(=O)C(C)CC (centres undefined)
inactive: [1] | [3] | [4] | [5] | [6] | [7] | [8]

CC(C)=C1CCC(C)CC1=O (centres undefined)
inactive: [1] | [3] | [4] | [5] | [6] | [7]
active: [8]

CC(CC=O)CCCC(C)(C)O (centres undefined)
inactive: [1] | [3] | [4] | [5] | [6] | [7] | [8]

CSSCc1ccco1
inactive: [1] | [3] | [4] | [5] | [6] | [7] | [8]

COc1cnccn1
inactive: [1] | [3] | [4] | [5] | [6] | [7] | [8]

CCc1nccnc1CC
inactive: [1] | [3] | [4] | [5] | [6] | [7] | [8]

CCC(C)c1nccnc1OC (centres undefined)
active: [8]
inactive: [1] | [3] | [4] | [5] | [6] | [7]

C=C(CC)CCCC(C)(C)O
inactive: [1] | [3] | [4] | [5] | [6] | [7] | [8]

CC(=O)OC1(C)CCC23CC1C(C)(C)C2CCC3C (centres undefined)
active: [5]
inactive: [1] | [3] | [4] | [6] | [7] | [8]

CCCCCC=CCCC=O
inactive: [1] | [3] | [4] | [5] | [6] | [7] | [8]

CC(C)=CCCC(C)=CCOC(=O)C(C)C
inactive: [1] | [3] | [4] | [5] | [6] | [7]
active: [8]

CCc1ncc(C)nc1CC
inactive: [1] | [3] | [4] | [5] | [6] | [7] | [8]

Cc1ccc2c(c1)OCC(=O)CO2
inactive: [1] | [3] | [4] | [5] | [6] | [7] | [8]

CC1(C)CC(=O)CC(=O)C1
inactive: [1] | [3] | [4] | [5] | [6] | [7] | [8]

CC(C)CCN
inactive: [1] | [3] | [4] | [5] | [6] | [7] | [8]

CCCCCCCCC=CC=O
inactive: [1] | [3] | [4] | [5] | [6] | [7] | [8]

CCCCCCC(=O)OCCCC
inactive: [1] | [3] | [4] | [5] | [6] | [7] | [8]

C=CC(C)=CCC=C(C)CCC=C(C)C
inactive: [1] | [3] | [4] | [5] | [6] | [7] | [8]

C=C(C)C1CCC(C)C(O)C1 (centres undefined)
inactive: [1] | [3] | [5] | [6] | [7]
active: [4] | [8]

CCCCCOC(=O)CCC
inactive: [1] | [3] | [4] | [5] | [6] | [7] | [8]

CC=Cc1ccc(OC)cc1
inactive: [1] | [3] | [4] | [5] | [6] | [7] | [8]

CCCCCOC(=O)CC
inactive: [1] | [3] | [4] | [5] | [6] | [7] | [8]

O=C([O-])CCCCCCC(=O)[O-].[H+].[H+]
inactive: [1] | [3] | [4] | [5] | [6] | [7] | [8]

Cc1ccc(OC(=O)C(C)C)cc1
inactive: [1] | [3] | [4] | [5] | [6] | [7] | [8]
